Activity calls are given as the source filed them. The rule behind the calls is not given here.
Key:
[1] = system: Mus musculus; experiment: Antiinflammatory activity against carrageenan-induced paw edema in Swiss albino mouse assessed as swelling thickness at 100 mg/kg, po after 90 mins; type: functional
Summary of the method: (§1)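 Oral dosing in 0.5% CMC; vehicle to controls. Then carrageenan (0.5 mg/25 ll, freshly suspended in 154 mM saline) injected into the right hind paw subplantar tissue; saline into the left paw. Right-left footpad thickness difference measured by dial gauge calliper every 90 min over 6 h. Inhibition % is relative to vehicle control. n = 6; mean ± SEM.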

[2] = system: Mus musculus; experiment: Antiinflammatory activity against carrageenan-induced paw edema in Swiss albino mouse assessed as swelling thickness at 100 mg/kg, po after 180 mins; type: functional; summary of the method: as §1
[3] = system: Mus musculus; experiment: Antiinflammatory activity against carrageenan-induced paw edema in Swiss albino mouse assessed as swelling thickness at 100 mg/kg, po after 270 mins; type: functional; summary of the method: as §1
[4] = system: Mus musculus; experiment: Antiinflammatory activity against carrageenan-induced paw edema in Swiss albino mouse assessed as swelling thickness at 100 mg/kg, po after 360 mins; type: functional; summary of the method: as §1
[5] = system: Mus musculus; experiment: Inhibition of carrageenan-induced paw edema in Swiss albino mouse at 100 mg/kg, po after 90 mins relative to control; type: functional; details: 1.5 h; summary of the method: as §1
[6] = system: Mus musculus; experiment: Inhibition of carrageenan-induced paw edema in Swiss albino mouse at 100 mg/kg, po after 180 mins relative to control; type: functional; details: 3 h; summary of the method: as §1
[7] = system: Mus musculus; experiment: Inhibition of carrageenan-induced paw edema in Swiss albino mouse at 100 mg/kg, po after 270 mins relative to control; type: functional; details: 4.5 h; summary of the method: as §1
[8] = system: Mus musculus; experiment: Inhibition of carrageenan-induced paw edema in Swiss albino mouse at 100 mg/kg, po after 360 mins relative to control; type: functional; details: 6 h; summary of the method: as §1
[9] = system: Mus musculus; experiment: Antiinflammatory activity in Swiss albino mouse assessed as inhibition of carrageenan-induced paw edema at 50 mg/kg, po; type: functional
[10] = system: Mus musculus; experiment: Analgesic activity against p-benzoquinone-induced abdominal constriction in Swiss albino mouse assessed as number of writhings at 25 mg/kg, po; type: functional, Abdomen
Summary of the method: (§2)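 Test samples given orally in 0.5% CMC; vehicle to controls. 60 min later, 2.5% (v/v) p-benzoquinone in distilled water, 0.1 ml/10 g, given i.p. Mice housed singly; writhes counted for 15 min starting 5 min after injection. Activity is % change from vehicle controls. n = 6; mean ± SEM.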

[11] = system: Mus musculus; experiment: Analgesic activity against p-benzoquinone-induced abdominal constriction in Swiss albino mouse assessed as number of writhings at 50 mg/kg, po; type: functional, Abdomen; summary of the method: as §2
[12] = system: Mus musculus; experiment: Analgesic activity against p-benzoquinone-induced abdominal constriction in Swiss albino mouse assessed as number of writhings at 100 mg/kg, po; type: functional, Abdomen; summary of the method: as §2
[13] = system: Mus musculus; experiment: Analgesic activity against p-benzoquinone-induced abdominal constriction in Swiss albino mouse assessed as number of writhings at 200 mg/kg, po; type: functional, Abdomen; summary of the method: as §2
[14] = system: Mus musculus; experiment: Inhibition of p-benzoquinone-induced writhing in Swiss albino mouse at 25 mg/kg, po relative to control; type: functional
Summary of the method: (§3)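 Mice, n = 6 per group, dosed orally with a suspension in 0.5% sodium CMC. 60 min later, 0.1 ml/10 g of 2.5% […] p-benzoquinone in distilled water given ip. Abdominal writhes counted per animal for 15 min, starting 5 min after injection. Expressed as % change in mean writhing count versus vehicle controls.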

[15] = system: Mus musculus; experiment: Inhibition of p-benzoquinone-induced writhing in Swiss albino mouse at 50 mg/kg, po relative to control; type: functional; summary of the method: as §3
[16] = system: Mus musculus; experiment: Inhibition of p-benzoquinone-induced writhing in Swiss albino mouse at 100 mg/kg, po relative to control; type: functional; summary of the method: as §3
[17] = system: Mus musculus; experiment: Inhibition of p-benzoquinone-induced writhing in Swiss albino mouse at 200 mg/kg, po relative to control; type: functional; summary of the method: as §3
[18] = system: Mus musculus; experiment: Gastric-ulcerogenic effect in Swiss albino mouse assessed as lesions at 25 mg/kg, po; type: functional, organism-based; parameters: dose 25 mg/kg
Summary of the method: (§4)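 Mice killed under deep ether anesthesia 3 h after the writhing test; the oral dose in 0.5% CMC was the one used in that test. Stomachs removed, opened along the great curvature and examined under a dissecting microscope for lesions or bleeding. Reported as ratio of ulceration; n = 6.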

[19] = system: Mus musculus; experiment: Gastric-ulcerogenic effect in Swiss albino mouse assessed as lesions at 50 mg/kg, po; type: functional, organism-based; parameters: dose 50 mg/kg; summary of the method: as §4
[20] = system: Mus musculus; experiment: Gastric-ulcerogenic effect in Swiss albino mouse assessed as lesions at 100 mg/kg, po; type: functional, organism-based; parameters: dose 100 mg/kg; summary of the method: as §4
[21] = system: Mus musculus; experiment: Antiinflammatory activity against carrageenan-induced paw edema in Swiss albino mouse assessed as swelling thickness at 25 mg/kg, po after 90 mins; type: functional; summary of the method: as §1
[22] = system: Mus musculus; experiment: Antiinflammatory activity against carrageenan-induced paw edema in Swiss albino mouse assessed as swelling thickness at 25 mg/kg, po after 180 mins; type: functional; summary of the method: as §1
[23] = system: Mus musculus; experiment: Antiinflammatory activity against carrageenan-induced paw edema in Swiss albino mouse assessed as swelling thickness at 25 mg/kg, po after 270 mins; type: functional; summary of the method: as §1
[24] = system: Mus musculus; experiment: Antiinflammatory activity against carrageenan-induced paw edema in Swiss albino mouse assessed as swelling thickness at 25 mg/kg, po after 360 mins; type: functional; summary of the method: as §1
[25] = system: Mus musculus; experiment: Antiinflammatory activity against carrageenan-induced paw edema in Swiss albino mouse assessed as swelling thickness at 50 mg/kg, po after 180 mins; type: functional; summary of the method: as §1
[26] = system: Mus musculus; experiment: Antiinflammatory activity against carrageenan-induced paw edema in Swiss albino mouse assessed as swelling thickness at 50 mg/kg, po after 270 mins; type: functional; summary of the method: as §1
[27] = system: Mus musculus; experiment: Antiinflammatory activity against carrageenan-induced paw edema in Swiss albino mouse assessed as swelling thickness at 50 mg/kg, po after 360 mins; type: functional; summary of the method: as §1
[28] = system: Mus musculus; experiment: Antiinflammatory activity against carrageenan-induced paw edema in Swiss albino mouse assessed as swelling thickness at 200 mg/kg, po after 90 mins; type: functional; summary of the method: as §1
[29] = system: Mus musculus; experiment: Antiinflammatory activity against carrageenan-induced paw edema in Swiss albino mouse assessed as swelling thickness at 200 mg/kg, po after 180 mins; type: functional; summary of the method: as §1
[30] = system: Mus musculus; experiment: Antiinflammatory activity against carrageenan-induced paw edema in Swiss albino mouse assessed as swelling thickness at 200 mg/kg, po after 270 mins; type: functional; summary of the method: as §1
[31] = system: Mus musculus; experiment: Antiinflammatory activity against carrageenan-induced paw edema in Swiss albino mouse assessed as swelling thickness at 200 mg/kg, po after 360 mins; type: functional; summary of the method: as §1
[32] = system: Mus musculus; experiment: Inhibition of carrageenan-induced paw edema in Swiss albino mouse at 25 mg/kg, po after 90 mins relative to control; type: functional; details: 1.5 h; summary of the method: as §1
[33] = system: Mus musculus; experiment: Inhibition of carrageenan-induced paw edema in Swiss albino mouse at 25 mg/kg, po after 180 mins relative to control; type: functional; details: 3 h; summary of the method: as §1
[34] = system: Mus musculus; experiment: Inhibition of carrageenan-induced paw edema in Swiss albino mouse at 25 mg/kg, po after 270 mins relative to control; type: functional; details: 4.5 h; summary of the method: as §1
[35] = system: Mus musculus; experiment: Inhibition of carrageenan-induced paw edema in Swiss albino mouse at 25 mg/kg, po after 360 mins relative to control; type: functional; details: 6 h; summary of the method: as §1
[36] = system: Mus musculus; experiment: Inhibition of carrageenan-induced paw edema in Swiss albino mouse at 50 mg/kg, po after 90 mins relative to control; type: functional; details: 1.5 h
Summary of the method: (§5)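 Mice, n = 6 per group. Test agent given orally as a suspension in 0.5% sodium CMC in distilled water; controls received vehicle only. Afterwards, 0.5 mg/25 ll carrageenan in saline (154 mM NaCl) injected subplantar into the right hind paw, saline into the left. Right-minus-left footpad thickness measured by dial gauge caliper every 90 min for 6 h. Inhibition is relative to vehicle-control group means.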

[37] = system: Mus musculus; experiment: Inhibition of carrageenan-induced paw edema in Swiss albino mouse at 50 mg/kg, po after 180 mins relative to control; type: functional; details: 3 h; summary of the method: as §1
[38] = system: Mus musculus; experiment: Inhibition of carrageenan-induced paw edema in Swiss albino mouse at 50 mg/kg, po after 270 mins relative to control; type: functional; details: 4.5 h; summary of the method: as §5
[39] = system: Mus musculus; experiment: Inhibition of carrageenan-induced paw edema in Swiss albino mouse at 50 mg/kg, po after 360 mins relative to control; type: functional; details: 6 h; summary of the method: as §5
[40] = system: Mus musculus; experiment: Inhibition of carrageenan-induced paw edema in Swiss albino mouse at 200 mg/kg, po after 90 mins relative to control; type: functional; details: 1.5 h; summary of the method: as §1
[41] = system: Mus musculus; experiment: Inhibition of carrageenan-induced paw edema in Swiss albino mouse at 200 mg/kg, po after 180 mins relative to control; type: functional; details: 3 h; summary of the method: as §1
[42] = system: Mus musculus; experiment: Inhibition of carrageenan-induced paw edema in Swiss albino mouse at 200 mg/kg, po after 270 mins relative to control; type: functional; details: 4.5 h; summary of the method: as §1
[43] = system: Mus musculus; experiment: Inhibition of carrageenan-induced paw edema in Swiss albino mouse at 200 mg/kg, po after 360 mins relative to control; type: functional; details: 6 h; summary of the method: as §1
[44] = system: Mus musculus; experiment: Acute toxicity in Swiss albino mouse assessed as lethal effect at 25 mg/kg/day, po after 72 hrs; type: organism-based; parameters: route oral; details: in vivo
Summary of the method: (§6)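 Oral single dose suspended in 0.5% carboxymethylcellulose, given after a 24 h fast; food and water returned 1 h after dosing. Vehicle-only controls. Mice observed at 1 h, then once daily for 72 h, for toxic signs and mortality.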

[45] = system: Mus musculus; experiment: Acute toxicity in Swiss albino mouse assessed as lethal effect at 50 mg/kg/day, po after 72 hrs; type: organism-based; parameters: route oral; details: in vivo; summary of the method: as §6
[46] = system: Mus musculus; experiment: Acute toxicity in Swiss albino mouse assessed as lethal effect at 100 mg/kg/day, po after 72 hrs; type: organism-based; parameters: route oral; details: in vivo; summary of the method: as §6
[47] = system: Mus musculus; experiment: Acute toxicity in Swiss albino mouse assessed as lethal effect at 200 mg/kg/day, po after 72 hrs; type: organism-based; parameters: route oral; details: in vivo; summary of the method: as §6
[48] = system: Mus musculus; experiment: Antiinflammatory activity against carrageenan-induced paw edema in Swiss albino mouse assessed as swelling thickness at 50 mg/kg, po after 90 mins; type: functional; summary of the method: as §1

CCS(=O)(=O)c1nc(-c2ccccc2Cl)n[nH]1
Activity [1]: 29.8 10^-2mm
Activity [2]: 33.8 10^-2mm
Activity [3]: 35 10^-2mm
Activity [4]: 38.5 10^-2mm
inhibition in vivo at 100 mg/kg [5]: 33.4%
inhibition in vivo at 100 mg/kg [6]: 34.4%
inhibition in vivo at 100 mg/kg [7]: 40.5%
inhibition in vivo at 100 mg/kg [8]: 44%
inhibition in vivo at 50 mg/kg [9]: 37.9%
Activity [10]: 38.2
Activity [11]: 23.4
Activity [12]: 23.4
Activity [13]: 45.9
inhibition in vivo at 25 mg/kg [14]: 25.7%
inhibition in vivo at 50 mg/kg [15]: 54.5%
inhibition in vivo at 100 mg/kg [16]: 50.5%
inhibition in vivo at 200 mg/kg [17]: 10.7%
Activity [18]: Active
Activity [19]: Active
Activity [20]: Active
Activity [21]: 47.2 10^-2mm
Activity [22]: 54.4 10^-2mm
Activity [23]: 59.1 10^-2mm
Activity [24]: 61.5 10^-2mm
Activity [25]: 35.8 10^-2mm
Activity [26]: 41.4 10^-2mm
Activity [27]: 40.5 10^-2mm
Activity [28]: 43.1 10^-2mm
Activity [29]: 45.8 10^-2mm
Activity [30]: 51.9 10^-2mm
Activity [31]: 56.5 10^-2mm
inhibition in vivo at 25 mg/kg [32]: 11.3%
inhibition in vivo at 25 mg/kg [33]: 8.4%
inhibition in vivo at 25 mg/kg [34]: 8.8%
inhibition in vivo at 25 mg/kg [35]: 14.6%
inhibition in vivo at 50 mg/kg [36]: 31.9%
inhibition in vivo at 50 mg/kg [37]: 39.7%
inhibition in vivo at 50 mg/kg [38]: 36.1%
inhibition in vivo at 50 mg/kg [39]: 43.8%
inhibition in vivo at 200 mg/kg [40]: 18.9%
inhibition in vivo at 200 mg/kg [41]: 22.9%
inhibition in vivo at 200 mg/kg [42]: 19.9%
inhibition in vivo at 200 mg/kg [43]: 21.5%
Activity [44]: Non-toxic
Activity [45]: Non-toxic
Activity [46]: Non-toxic
Activity [47]: Non-toxic
Activity [48]: 36.2 10^-2mm

From ChEMBL document CHEMBL1142894, “Preparation of 5-aryl-3-alkylthio-l,2,4-triazoles and corresponding sulfones with antiinflammatory-analgesic activity” (Bioorg Med Chem, 2007)
